ChEMBL document CHEMBL3745660, “Hit-to-lead optimization of phenylsulfonyl hydrazides for a potent suppressor of PGE2 production: Synthesis, biological activity, and molecular docking study” (Bioorg Med Chem Lett, 2016)

What was measured:
[1] = system: RAW264.7; assay: Cytotoxicity against mouse RAW264.7 cells assessed as cell viability at 1 to 10 uM after 24 hrs in presence of LPS by MTT assay; assay type: cell-based; settings: raw264.7, 24 h
In short: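 RAW 264.7 macrophages treated with compounds at 1 or 10 µM in the presence of LPS for 24 h; viability read by MTT assay. Experiments run at least twice.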

[2] = system: RAW264.7; assay: Suppression of PGE2 production in LPS-induced mouse RAW264.7 cells after 24 hrs by enzyme immunoassay; assay type: functional, cell-based; settings: RAW264.7, 24 h
In short: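 RAW 264.7 cells stimulated with LPS and treated with compound for 24 h, first screened at 1 or 10 µM. Compounds giving >50% suppression went on to IC50 determination. PGE2 in medium measured by EIA. NS398 at 3 µM served as positive control. Runs done at least twice.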

[3] = target: T1, Prostaglandin E synthase (Homo sapiens) (UniProt O14684); assay: Inhibition of PGES-1 in human A549 cell microsomes using PGH2 as substrate assessed as remaining enzyme activity of interleukin-1beta-stimulated PGE2 production at 10 uM incubated for 15 mins post interleukin-1beta challenge for 72 hrs by RP-HPLC analysis
T1 sequence (whole entry): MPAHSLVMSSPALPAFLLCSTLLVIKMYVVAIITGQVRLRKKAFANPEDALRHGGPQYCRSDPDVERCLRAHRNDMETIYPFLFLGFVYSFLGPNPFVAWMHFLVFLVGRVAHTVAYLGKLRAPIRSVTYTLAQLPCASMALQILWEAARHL
In short: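 Microsomes from A549 cells stimulated with 2 ng/mL IL-1β for 72 h (pellet after 10,000 × g then 174,000 × g spins), diluted in 0.1 M potassium phosphate pH 7.4 with 2.5 mM glutathione. Compound at 10 µM preincubated 15 min at 4 °C, then 20 µM PGH2 added for 1 min at 4 °C. Stopped with FeCl2/citric acid containing 11β-PGE2 internal standard. PGE2 isolated by solid-phase extraction and quantified by RP-HPLC. Activity given as % of uninhibited control, mean ± S.E.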

[4] = target: T2, Prostaglandin E synthase (Homo sapiens, UniProt O14684); assay: Inhibition of PGES-1 in human A549 cell microsomes using PGH2 as substrate assessed as suppression of interleukin-1beta-stimulated PGE2 production incubated for 15 mins post interleukin-1beta challenge for 72 hrs by RP-HPLC analysis
T2 sequence (O14684 whole entry): T1 sequence (whole entry)
In short: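 Enzyme source was A549 microsomes after 72 h IL-1β (2 ng/mL) stimulation, in 0.1 M potassium phosphate pH 7.4 with 2.5 mM GSH. Compounds preincubated 15 min at 4 °C over a concentration range, then 20 µM PGH2 added for 1 min at 4 °C. Reaction stopped, PGE2 recovered by solid-phase extraction and measured by RP-HPLC against 11β-PGE2.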

[5] = target: T1, Prostaglandin E synthase (Homo sapiens); assay: Potency index, ratio of IC50 for MK-886 to IC50 for test compound for inhibition of PGES-1 in human A549 cell microsomes; assay type: cell-based
[6] = system: RAW264.7; assay: Potency index, ratio of IC50 for NS398 to IC50 for test compound for suppression of PGE2 production in LPS-induced mouse RAW264.7 cells; assay type: functional
[7] = system: RAW264.7; assay: Suppression of NO production in LPS-induced mouse RAW264.7 cells by Griess assay; assay type: functional, cell-based
In short: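 LPS (10 ng/mL)-stimulated RAW 264.7 cells co-incubated with compound at 0.1–10 nM. Nitrite in supernatant read with Griess reagent. Means ± SD of three samples; ANOVA with Dunnett's test.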

| Structure (SMILES) | Cytotoxic concentration [1] | IC50 [2] [nM] | Activity [3] [%] | IC50 [4] [nM] | Ratio IC50 [5] | Ratio IC50 [6] | IC50 [7] [nM] |
| --- | --- | --- | --- | --- | --- | --- | --- |
| Cc1cc(C)c(S(=O)(=O)N(Nc2ccccc2)C(=O)Oc2ccc(OCc3ccccc3)cc2)c(C)c1 | > 1 µM | 81.5 |  |  |  |  |  |
| COc1ccc(OC(=O)N(Nc2ccccc2)S(=O)(=O)c2ccc(OC)cc2)cc1 | > 10 µM | 490 |  |  |  |  |  |
| Cc1ccc(OC(=O)N(Nc2ccccc2)S(=O)(=O)c2ccccc2)cc1 | > 10 µM | 1020 |  |  |  |  |  |
| O=C(Oc1ccccc1)N(Nc1ccccc1)S(=O)(=O)c1ccccc1 |  |  | 63.6 | > 10000 |  |  |  |
| O=C(Oc1ccc(Oc2ccccc2)cc1)N(Nc1ccccc1)S(=O)(=O)c1ccc(-c2ccccc2)cc1 | > 1 µM | 161 |  |  |  |  |  |
| COc1ccc(S(=O)(=O)N(Nc2ccccc2)C(=O)Oc2ccccc2)cc1 | > 10 µM | 4430 |  |  |  |  |  |
| COc1ccccc1OC(=O)N(Nc1ccccc1)S(=O)(=O)c1ccc(C)cc1 | > 10 µM | 34.1 | 55.7 | > 10000 |  |  |  |
| COc1ccc(S(=O)(=O)N(Nc2ccccc2)C(=O)Oc2ccc(Oc3ccccc3)cc2)cc1 | > 10 µM | 17.1 | 37.1 | 6600 |  |  |  |
| O=C(Oc1ccc(OCc2ccccc2)cc1)N(Nc1ccccc1)S(=O)(=O)c1ccc(-c2ccccc2)cc1 | > 1 µM | 93 |  |  |  |  |  |
| CC(C)(C)c1ccc(S(=O)(=O)N(Nc2ccccc2)C(=O)Oc2ccc(OCc3ccccc3)cc2)cc1 | > 1 µM | 56.9 | 79.9 | > 10000 |  |  |  |
| Cc1ccc(S(=O)(=O)N(Nc2ccccc2)C(=O)Oc2ccccc2)cc1 | > 10 µM | 5720 |  |  |  |  |  |
| COc1ccc(S(=O)(=O)N(Nc2ccccc2)C(=O)Oc2ccccc2OC)cc1 | > 10 µM | 165 |  |  |  |  |  |
| COc1ccc(OC(=O)N(Nc2ccccc2)S(=O)(=O)c2ccccc2)cc1 | > 10 µM | 584 |  |  |  |  |  |
| COc1ccc(S(=O)(=O)N(Nc2ccccc2)C(=O)Oc2ccc(OCc3ccccc3)cc2)cc1 | >= 10 uM | 50 | 62.6 | > 10000 |  |  |  |
| CCOc1ccc(OC(=O)N(Nc2ccccc2)S(=O)(=O)c2ccc(OC)cc2)cc1 | > 10 µM | 20.5 | 62.5 | > 10000 |  |  |  |
| Cc1ccc(OC(=O)N(Nc2ccccc2)S(=O)(=O)c2ccc(C)cc2)cc1 | > 10 µM | 1010 | 41.3 | 6100 |  |  |  |
| CC(C)c1ccc2c(c1)c(SC(C)(C)C)c(CC(C)(C)C(=O)O)n2Cc1ccc(Cl)cc1 |  |  | 16.3 |  |  |  |  |
| Cc1ccc(S(=O)(=O)N(Nc2ccccc2)C(=O)Oc2ccc(OCc3ccccc3)cc2)cc1 | >= 10 uM | 32.6 | 81.2 | > 10000 |  |  |  |
| Cc1cc(C)c(S(=O)(=O)N(Nc2ccccc2)C(=O)Oc2ccc(Oc3ccccc3)cc2)c(C)c1 | > 1 µM | 177 |  |  |  |  |  |
| CCCc1ccc(S(=O)(=O)N(Nc2ccccc2)C(=O)Oc2ccc(Oc3ccccc3)cc2)cc1 | > 1 µM | 134 |  |  |  |  |  |
| COc1ccc(S(=O)(=O)N(Nc2ccccc2)C(=O)Oc2ccc3c(c2)CCC3)cc1 | > 10 µM | 4.5 | 18.5 | 70 | 30 | 1.5 | 6.9 |
| CCc1ccc(OC(=O)N(Nc2ccccc2)S(=O)(=O)c2ccc(OC)cc2)cc1 | > 10 µM | 28.5 | 63.6 | > 10000 |  |  |  |
